Laboratory results taken from ChEMBL document CHEMBL1914358, “Virtual screening targeting the urokinase receptor, biochemical and cell-based studies, synthesis, pharmacokinetic characterization, and effect on breast tumor metastasis” (J Med Chem, 2011).
Calls of active or inactive are those of the source. The calls are words filed in the database; no cut-off is given here.

Experiments:
CYP2C9 [1] = target: T1, CYP2C9 (Homo sapiens, UniProt P11712); assay: Inhibition of CYP2C9 at 5 uM by fluorsecence-based assay
[2] = target: Urokinase plasminogen activator surface receptor (Homo sapiens, UniProt Q03405); assay: Displacement of […] peptide from human uPAR expressed in drosophila S2 cells by fluorescence polarization assay
Outline: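 Soluble human uPAR (residues 1-283), from stably transfected Drosophila S2 cells, was used at 500 nM with 100 nM AE147-FAM. Inhibitor range 0.78-100 μM in 0.01% Triton X-100/PBS, final 2% DMSO, triplicate. Polarization was read immediately at room temperature (ex 485/em 530 nm).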

MDA-MB-231 [3] = assay: Antimetastatic activity in human MDA-MB-231 cells assessed as inhibition of cell invasion after 3 hrs by transwell assay; format: functional, cell-based; details: MDA-MB-231, 3 h
MDA-MB-231 [4] = assay: Antimetastatic activity in human MDA-MB-231 cells assessed as inhibition of cell migration after 3 hrs by transwell assay; format: functional, cell-based; details: MDA-MB-231, 3 h
Outline: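 Serum-starved (4 h) subconfluent cells, 5 × 10^4 in 0.1% FBS DMEM with compound or 1.0% DMSO, were placed in upper chambers of inserts with fibronectin-coated undersides (30 μg/ml). After 3 h at 37°C, 5% CO2, cells on the underside were methanol-fixed, hematoxylin-stained and counted in ten fields (×200). Triplicate; mean ± SE.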

MDA-MB-231 [5] = assay: Antimetastatic activity in human MDA-MB-231 cells assessed as inhibition of cell adhesion after 90 mins by crystal violet staining; format: functional, cell-based; details: MDA-MB-231, 1.5 h
Outline: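 Wells were coated with 15 μg/ml fibronectin for 1 h at room temperature, then blocked with 3% heat-denatured BSA for 1 h at 37°C. Subconfluent cells were trypsinized, quenched with soybean trypsin inhibitor and washed in serum-free medium. 2 × 10^4 cells per well with compound, quadruplicate, 90 min at 37°C. Adherent cells were read by crystal violet at 570 nm; mean ± SE.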

HUVEC = assay: Antiangiogenic activity in human HUVEC cells assessed as inhibition of tube formation by matrigel-based tube formation assay
MDA-MB-231 [6] = assay: Antiproliferative activity against human MDA-MB-231 cells assessed as decrease in cell viability after 3 days by MTT assay; format: functional, cell-based; details: MDA-MB-231, 72 h
Outline: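 Cells were grown at 37°C in 10% FBS-DMEM with serially diluted compound, made from 5 mM DMSO stock diluted 1:50 in medium, for 3 days. Viability was read by MTT absorbance at 570 and 630 nm.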

MDA-MB-231 [7] = assay: Induction of apoptosis in human MDA-MB-231 cells at 50 uM after 24 hrs by annexin V-FITC and propidium iodide staining relative to control; format: functional
Outline: (§1)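 MDA-MB-231 grown in DMEM/10% FBS with penicillin/streptomycin, 37 °C, 5% CO2, to 80–90% confluence; exposed to compound or 1% DMSO control for 24 h. Cells detached, washed in cold PBS, 1×10^5 cells in binding buffer stained with annexin V-FITC and propidium iodide 15 min at 25 °C in the dark, analysed by flow cytometry; apoptotic = annexin V+/PI−, necrotic = annexin V+/PI+.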

MDA-MB-231 [8] = assay: Induction of necrosis in human MDA-MB-231 cells at 50 uM after 24 hrs by annexin V-FITC and propidium iodide staining relative to control; format: functional; outline: as §1
[9] = target: T2, Matrix metalloproteinase-9 (Homo sapiens, UniProt P14780); assay: Inhibition of human MMP-9 activity in human MDA-MB-231 cells assessed as ECM degradation after 24 hrs by gelatin zymography assay; format: cell-based
[10] = target: T2, Matrix metalloproteinase-9; assay: Inhibition of human MMP-9 activity in human MDA-MB-231 cells assessed as ECM degradation at 50 uM after 24 hrs by gelatin zymography assay; format: cell-based
Outline: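 Cells were treated with compound in serum-free medium for 24 h, and conditioned medium was concentrated and protein-normalized. Samples were run on 10% SDS gels containing 1 mg/ml gelatin. Clear bands were quantified after Coomassie staining.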

MDA-MB-231 [11] = assay: (§2) Inhibition of human MAPK phosphorylation in MDA-MB-231 cells at 100 uM after 30 mins by Western blot analysis; format: cell-based
Outline: (§3)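 MDA-MB-231 cells were exposed to 100 μM compound or 1% DMSO for 30 min and lysed in RIPA buffer with protease and phosphatase inhibitors. Equal protein was run on 4-12% gels under non-reducing conditions and transferred to nitrocellulose. Detection used HRP secondary antibody and chemiluminescence.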

CYP2C9 [12] = target: T1, CYP2C9; assay: Inhibition of CYP2C9 at 25 uM by fluorsecence-based assay; format: ADME
Outline: (§4)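 Fluorescence-based CYP2C9 assay measuring inhibition of fluorescent substrate metabolism at the stated concentration. Sulphaphenazole at 5 μM served as positive control.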

Nucleic Acid [13] = assay: Displacement of ethidium bromide from salmon sperm DNA at 1 uM by fluorescence assay; format: nucleic-acid assay; details: Salmonidae
Outline: (§5)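 Fluorescent intercalator displacement: loss of fluorescence from ethidium bromide bound to salmon sperm DNA, excitation 530 nm, at the stated compound concentration.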

Nucleic Acid [14] = assay: Displacement of ethidium bromide from salmon sperm DNA at 10 uM by fluorescence assay; format: nucleic-acid assay; details: Salmonidae; outline: as §5
Nucleic Acid [15] = assay: Displacement of ethidium bromide from salmon sperm DNA at 25 uM by fluorescence assay; format: nucleic-acid assay; details: Salmonidae; outline: as §5
[16] = Cmax in mouse at 100 mg/kg, po administered as single dose after 5 hrs by HPLC-MS/MS analysis; format: ADME, organism-based; set-up: dose 100 mg/kg, route oral; details: in vivo
[17] = Tmax in mouse at 100 mg/kg, po administered as single dose by HPLC-MS/MS analysis; format: ADME, organism-based; set-up: dose 100 mg/kg, route oral; details: in vivo
[18] = Half life in mouse at 100 mg/kg, po administered as single dose by HPLC-MS/MS analysis; format: ADME, organism-based; set-up: dose 100 mg/kg, route oral; details: in vivo
[19] = Antitumor activity against human […] cells xenografted in NOD/SCID mouse assessed as decrease in tumor volume at 150 mg/kg, po qd administered 18 days post-implantation measured after 68 days; format: functional; set-up: scale not given: the % may be the effect or the level left
Outline: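 Female NOD/SCID mice bearing mammary fat pad TMD-231 tumours were randomized and dosed from day 18 post-implantation by daily oral gavage at 150 mg/kg or vehicle (n = 11). Caliper measurements were taken over 68 days; volume = (shorter² × longer)/2.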

[20] = Toxicity in po dosed NOD/SCID mouse xenografted human […] cells; format: organism-based; details: in vivo
TMB-231 = assay: Antitumor activity against human […] cells xenografted in NOD/SCID mouse assessed as reduction in lung metastatic lesions at 150 mg/kg, po qd administered 18 days post-implantation measured after 68 days; format: functional, organism-based; set-up: dose 150 mg/kg
Outline: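 Female NOD/SCID mice with mammary fat pad TMD-231 tumours received daily oral gavage at 150 mg/kg or vehicle from day 18 (n = 11). At study end lungs were removed and H&E stained. Metastasis number and size were assessed in 2-5 fields per sample and scored 1+ to 4+ relative to the highest sample by a blinded pathologist.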

[21] = tested on: hERG potassium channel KCNH2 (Homo sapiens); assay: Inhibition of human ERG potassium channel (hERG) at 25 uM by fluorescence polarization assay
[22] = AUC (0 to infinity) in mouse at 50 mg/kg, po administered as single dose by HPLC-MS/MS analysis; details: plasma
[23] = Apparent oral clearance in mouse at 50 mg/kg administered as single dose by HPLC-MS/MS analysis; details: in vivo
MDA-MB-231 [24] = assay: Induction of apoptosis in human MDA-MB-231 cells assessed as apoptotic cells at 50 uM after 24 hrs by annexin V-FITC and propidium iodide staining (reference value: 4%); format: functional; outline: as §1
Cytochrome P450 2C9 = Cytochrome P450 2C9 (Homo sapiens, UniProt P11712); assay: Inhibition of CYP2C9 at 1 uM by fluorsecence-based assay; format: ADME; outline: as §4
[25] = as §2; format: cell-based; details: MDA-MB-231, 0.5 h; outline: as §3
[26] = target: Focal adhesion kinase 1 (Homo sapiens) (UniProt Q05397); assay: Inhibition of human FAK phosphorylation in MDA-MB-231 cells at 100 uM after 30 mins by Western blot analysis; format: cell-based; outline: as §3
[27] = target: Proto-oncogene tyrosine-protein kinase Src (Homo sapiens) (UniProt P12931); assay: Inhibition of human SRC phosphorylation in MDA-MB-231 cells at 100 uM after 30 mins by Western blot analysis; format: cell-based; outline: as §3
[28] = tested on: hERG potassium channel KCNH2 (Homo sapiens); assay: Inhibition of human ERG channel at 25 uM =
[29] = tested on: hERG potassium channel KCNH2 (Homo sapiens); assay: Inhibition of human ERG potassium channel (hERG) at 1 uM by fluorescence polarization assay
[30] = tested on: hERG potassium channel KCNH2 (Homo sapiens); assay: Inhibition of human ERG potassium channel (hERG) at 10 uM by fluorescence polarization assay

T2 sequence (P14780 whole entry): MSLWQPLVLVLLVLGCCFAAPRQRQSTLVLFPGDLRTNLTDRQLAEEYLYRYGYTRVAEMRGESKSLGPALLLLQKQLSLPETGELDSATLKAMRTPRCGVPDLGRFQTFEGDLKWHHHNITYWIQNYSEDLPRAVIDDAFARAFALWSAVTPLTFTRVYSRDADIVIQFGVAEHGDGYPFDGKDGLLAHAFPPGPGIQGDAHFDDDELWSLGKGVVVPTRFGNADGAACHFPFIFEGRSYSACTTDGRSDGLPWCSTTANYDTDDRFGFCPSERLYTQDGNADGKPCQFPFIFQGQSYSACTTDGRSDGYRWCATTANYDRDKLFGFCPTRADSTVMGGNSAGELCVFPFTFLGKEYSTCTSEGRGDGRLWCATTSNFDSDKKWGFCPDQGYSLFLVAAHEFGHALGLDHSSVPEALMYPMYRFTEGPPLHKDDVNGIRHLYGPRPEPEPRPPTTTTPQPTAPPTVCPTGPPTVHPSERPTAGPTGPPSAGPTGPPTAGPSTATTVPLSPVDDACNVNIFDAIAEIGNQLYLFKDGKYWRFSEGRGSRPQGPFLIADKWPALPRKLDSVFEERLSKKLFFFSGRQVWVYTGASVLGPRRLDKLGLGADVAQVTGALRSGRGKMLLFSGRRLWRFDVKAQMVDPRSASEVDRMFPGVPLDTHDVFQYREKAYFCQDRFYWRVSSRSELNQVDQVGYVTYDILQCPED
Urokinase plasminogen activator surface receptor, sequence (Q03405 whole entry, the tested form may be a part): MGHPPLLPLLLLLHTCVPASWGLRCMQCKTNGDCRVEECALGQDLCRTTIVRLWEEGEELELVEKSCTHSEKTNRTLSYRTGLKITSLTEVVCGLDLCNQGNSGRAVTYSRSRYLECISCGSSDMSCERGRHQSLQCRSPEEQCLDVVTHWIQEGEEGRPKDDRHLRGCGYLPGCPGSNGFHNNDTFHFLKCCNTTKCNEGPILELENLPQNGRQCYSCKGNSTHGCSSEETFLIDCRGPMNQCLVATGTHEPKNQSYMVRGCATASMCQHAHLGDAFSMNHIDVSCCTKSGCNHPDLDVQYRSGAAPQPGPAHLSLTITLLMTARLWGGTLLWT
T1 sequence (P11712 whole entry): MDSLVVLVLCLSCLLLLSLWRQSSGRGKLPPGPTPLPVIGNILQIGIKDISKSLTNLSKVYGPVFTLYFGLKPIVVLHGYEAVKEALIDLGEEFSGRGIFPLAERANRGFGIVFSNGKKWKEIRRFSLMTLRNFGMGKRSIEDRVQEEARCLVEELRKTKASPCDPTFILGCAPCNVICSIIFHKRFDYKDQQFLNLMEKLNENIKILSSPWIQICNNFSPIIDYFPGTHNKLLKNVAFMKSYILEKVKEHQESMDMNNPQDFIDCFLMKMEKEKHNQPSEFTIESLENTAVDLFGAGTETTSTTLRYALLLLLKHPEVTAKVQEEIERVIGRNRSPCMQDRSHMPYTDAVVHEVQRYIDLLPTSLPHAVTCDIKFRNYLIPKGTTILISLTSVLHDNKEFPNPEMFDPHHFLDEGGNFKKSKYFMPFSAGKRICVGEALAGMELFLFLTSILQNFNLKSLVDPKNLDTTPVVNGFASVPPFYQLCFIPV
Cytochrome P450 2C9, sequence (P11712 whole entry): as above
Focal adhesion kinase 1 (Homo sapiens), sequence (Q05397 2-1052 limits assumed): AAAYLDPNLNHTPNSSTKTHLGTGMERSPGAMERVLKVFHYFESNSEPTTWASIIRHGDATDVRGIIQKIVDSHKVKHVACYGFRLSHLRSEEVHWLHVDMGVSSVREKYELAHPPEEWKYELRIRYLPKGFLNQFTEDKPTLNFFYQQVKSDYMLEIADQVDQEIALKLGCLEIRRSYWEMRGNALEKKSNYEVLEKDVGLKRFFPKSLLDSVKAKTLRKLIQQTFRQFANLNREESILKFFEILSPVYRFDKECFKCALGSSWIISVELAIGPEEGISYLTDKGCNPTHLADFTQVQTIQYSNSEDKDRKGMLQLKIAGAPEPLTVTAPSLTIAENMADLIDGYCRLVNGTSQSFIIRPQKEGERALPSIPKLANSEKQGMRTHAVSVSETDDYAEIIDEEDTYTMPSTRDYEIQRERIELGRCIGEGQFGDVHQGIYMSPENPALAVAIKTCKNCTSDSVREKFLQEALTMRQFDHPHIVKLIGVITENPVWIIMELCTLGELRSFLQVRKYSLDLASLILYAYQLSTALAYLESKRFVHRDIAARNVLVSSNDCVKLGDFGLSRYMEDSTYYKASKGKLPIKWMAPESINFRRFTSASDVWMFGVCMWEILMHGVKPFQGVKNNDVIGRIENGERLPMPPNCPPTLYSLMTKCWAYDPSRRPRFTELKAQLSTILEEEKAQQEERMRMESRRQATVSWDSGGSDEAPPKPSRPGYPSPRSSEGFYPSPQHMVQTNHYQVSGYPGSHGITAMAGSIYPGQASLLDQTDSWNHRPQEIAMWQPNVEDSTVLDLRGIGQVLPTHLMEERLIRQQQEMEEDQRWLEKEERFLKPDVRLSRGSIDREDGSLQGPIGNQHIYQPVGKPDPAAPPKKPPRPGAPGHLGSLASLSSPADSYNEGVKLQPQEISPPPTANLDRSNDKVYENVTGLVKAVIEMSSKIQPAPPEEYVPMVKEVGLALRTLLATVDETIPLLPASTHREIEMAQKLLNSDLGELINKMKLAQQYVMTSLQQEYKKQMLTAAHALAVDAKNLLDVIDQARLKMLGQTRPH
Proto-oncogene tyrosine-protein kinase Src (Homo sapiens), sequence (P12931 2-536 limits assumed): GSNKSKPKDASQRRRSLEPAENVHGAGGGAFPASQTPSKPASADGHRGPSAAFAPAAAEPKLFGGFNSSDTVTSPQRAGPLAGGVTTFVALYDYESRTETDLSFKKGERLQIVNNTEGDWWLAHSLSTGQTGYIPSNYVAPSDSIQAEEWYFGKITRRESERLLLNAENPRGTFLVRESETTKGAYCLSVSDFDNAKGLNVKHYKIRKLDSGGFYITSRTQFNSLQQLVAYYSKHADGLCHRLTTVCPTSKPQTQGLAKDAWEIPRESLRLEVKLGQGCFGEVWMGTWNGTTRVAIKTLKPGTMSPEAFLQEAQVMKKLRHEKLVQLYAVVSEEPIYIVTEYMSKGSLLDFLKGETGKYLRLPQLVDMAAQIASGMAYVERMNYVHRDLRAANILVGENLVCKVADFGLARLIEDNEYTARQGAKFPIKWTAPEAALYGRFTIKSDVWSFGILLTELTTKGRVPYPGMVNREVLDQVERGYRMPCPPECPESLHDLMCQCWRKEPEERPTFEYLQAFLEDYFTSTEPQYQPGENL

Compound `Nc1ccc(S(=O)(=O)Nc2ccnn2-c2ccccc2)cc1` [SULFAPHENAZOLE] has an inhibition at 5 µM (CYP2C9 [1]) of 69%.
In the case of `Cc1cc(C)cc(NC(=O)c2cnn(-c3ccc(C(C)C)cc3)c2C2CCNCC2)c1`, the Activity [2] is reported as “Dose-dependent effect”, the IC50 (MDA-MB-231 [3]) is reported as 30 µM and the IC50 (MDA-MB-231 [4]) is reported as 40 µM. For the same compound, the IC50 (MDA-MB-231 [5]) was 45 µM, the IC50 (HUVEC) was 3 µM and the IC50 (MDA-MB-231 [6]) was 6 µM. For the same compound, the Activity (MDA-MB-231 [7]) was 51%, the Activity (MDA-MB-231 [8]) was 21% and the IC50 [9] was 25 µM. For the same compound, the inhibition [9] was “Dose-dependent effect”, the inhibition [10] was 93% and the inhibition (MDA-MB-231 [11]) was “Active”. For the same compound, the inhibition at 25 µM (CYP2C9 [12]) was 20%, the inhibition (Nucleic Acid [13]) was “inactive” and the inhibition (Nucleic Acid [14]) was “inactive”. The inhibition (Nucleic Acid [15]) was < 10%, the Cmax [16] was 4.41 µg/mL and the Tmax [17] was 1 h. For the same compound, the half-life [18] was 2.18 h, the Activity [19] was 20% and the MTD [20] was 150 mg/kg. For the same compound, the Activity (TMB-231) was “Active”, the inhibition [21] was 60% and the AUC(0-inf) [22] was 47.2 µg·h/mL. It also gave a CL/F [23] of 0.7 mL/min.
With `CN(C)c1ccc(CNCCC(Cc2ccccc2)c2ccc3c(c2)OCO3)cc1` (racemic) the Ki [2] was 20 µM, the Activity (MDA-MB-231 [8]) was 22% and the Activity (MDA-MB-231 [24]) was 46%. The inhibition [9] was “Dose-dependent effect”, the inhibition (MDA-MB-231 [11]) was “Active” and the “inhibition (INH)” value (Cytochrome P450 2C9) was “Active”. For the same compound, the inhibition at 25 µM (CYP2C9 [12]) was 80%, the inhibition (Nucleic Acid [13]) was “inactive” and the inhibition (Nucleic Acid [14]) was “inactive”. The inhibition (Nucleic Acid [15]) was 30%.
In the case of `c1ccc(C[C@H](CCNCc2ccc3c(c2)OCO3)c2ccc3c(c2)OCO3)cc1` (racemic), the Activity [2] is reported as “Dose-dependent effect”, the IC50 [25] is reported as 20 µM and the inhibition [26] is reported as “inactive”. The inhibition [27] was “inactive”, the “inhibition (INH)” value (Cytochrome P450 2C9) was “Active” and the inhibition at 25 µM (CYP2C9 [12]) was 80%. The inhibition (Nucleic Acid [13]) was “inactive”, the inhibition (Nucleic Acid [14]) was “inactive” and the inhibition (Nucleic Acid [15]) was 30%. For the same compound, the inhibition [28] was “Active”, the inhibition [29] was “Active” and the inhibition [30] was “Active”.
